In brackets after ≈: the same amount, converted by molar mass.
Columns and labels:
Type in all cases: functional
Candida albicans [1] = assay: Antifungal activity against Candida albicans ATCC 10259 by standard microdilution method
Method in brief: (§1)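 Minimum inhibitory concentration measured by standard broth microdilution in 96-well microplates against the named yeast strain.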

Cryptococcus neoformans [2] = assay: Antifungal activity against Cryptococcus neoformans ATCC 36556 by standard microdilution method; method in brief: as §1
Aspergillus fumigatus = assay: Antifungal activity against Aspergillus fumigatus ATCC 13073 by standard microdilution method
Method in brief: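 MIC read from a 96-well microplate broth microdilution run by the standard method, with Sabouraud dextrose broth as the medium for A. fumigatus ATCC 13073.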

Candida albicans [3] = assay: Antifungal activity against Candida albicans B311 by standard microdilution method; method in brief: as §1
Candida albicans [4] = assay: Antifungal activity against Candida albicans 572-27 by standard microdilution method; method in brief: as §1
Cryptococcus neoformans [5] = assay: Antifungal activity against Cryptococcus neoformans 96-69 by standard microdilution method

Compound | MIC (Candida albicans [1]) | MIC (Cryptococcus neoformans [2]) | MIC (Aspergillus fumigatus) | MIC (Candida albicans [3]) | MIC (Candida albicans [4]) | MIC (Cryptococcus neoformans [5])
C[N+](C)(C)CCOP(=O)(O)OCCCCCCCCCCCCCCCCCl.[Cl-] | 0.5 µg/mL | 0.5 µg/mL | 3.1 µg/mL | 1 µg/mL | 1 µg/mL | 0.5 µg/mL
C[N+](C)(C)CCOP(=O)([O-])OCCCCCCCCCCCCCCCCCCCCCCOP(=O)([O-])OCC[N+](C)(C)C.Cl | 1.25 µg/mL | 0.04 µg/mL | 0.08 µg/mL | 0.5 µg/mL | 0.5 µg/mL | 0.5 µg/mL
C[N+](C)(C)CCOP(=O)([O-])OCCCCCCCCCCCCCCCCCCOP(=O)([O-])OCC[N+](C)(C)C | > 500 µg/mL | 500 µg/mL (≈ 811 µM) | – | – | > 500 µg/mL | > 500 µg/mL
C[N+](C)(C)CCOP(=O)([O-])OCCCCCCCCCCCCCCCCOP(=O)([O-])OCC[N+](C)(C)C | 125 µg/mL (≈ 212 µM) | 125 µg/mL (≈ 212 µM) | 25 µg/mL (≈ 42.5 µM) | 250 µg/mL (≈ 425 µM) | 125 µg/mL (≈ 212 µM) | 125 µg/mL (≈ 212 µM)
O=P(O)(OCCBr)OCCCCCCCCCCCCCCCCOP(=O)(O)OCCBr | 62.5 µg/mL (≈ 98.8 µM) | 62.5 µg/mL (≈ 98.8 µM) | – | 125 µg/mL (≈ 198 µM) | 125 µg/mL (≈ 198 µM) | 125 µg/mL (≈ 198 µM)
O=P(OCCCCCCCCCCCCCCCCOP(=O)(Oc1ccccc1)Oc1ccccc1)(Oc1ccccc1)Oc1ccccc1 | 125 µg/mL (≈ 173 µM) | 62.5 µg/mL (≈ 86.5 µM) | > 500 µg/mL | 250 µg/mL (≈ 346 µM) | 250 µg/mL (≈ 346 µM) | 125 µg/mL (≈ 173 µM)
C[N+](C)(C)CCOP(=O)(O)OCCCCCCCCCCCCCCCl.[Cl-] | 7.8 µg/mL | 1 µg/mL | – | 7.8 µg/mL | 3.9 µg/mL | 0.5 µg/mL
C[N+](C)(C)CCOP(=O)([O-])OCCCCCCCCCCCCCCCCCCCCCCOP(=O)([O-])OCC[N+](C)(C)C | 1.25 µg/mL (≈ 1.86 µM) | 0.04 µg/mL (≈ 0.0594 µM) | 0.08 µg/mL (≈ 0.119 µM) | 1 µg/mL (≈ 1.49 µM) | 1 µg/mL (≈ 1.49 µM) | 0.5 µg/mL (≈ 0.743 µM)
O=P(OCCCCCCCCCCCCCCCCCCCCCCOP(=O)(Oc1ccccc1)Oc1ccccc1)(Oc1ccccc1)Oc1ccccc1 | 125 µg/mL (≈ 155 µM) | 125 µg/mL (≈ 155 µM) | > 500 µg/mL | 250 µg/mL (≈ 310 µM) | 250 µg/mL (≈ 310 µM) | 125 µg/mL (≈ 155 µM)
C[N+](C)(C)CCOP(=O)([O-])OCCCCCCCCCCCCCCCCCCCCCCCCOP(=O)([O-])OCC[N+](C)(C)C | 31.2 µg/mL (≈ 44.5 µM) | 3.9 µg/mL (≈ 5.56 µM) | – | 62.5 µg/mL (≈ 89.2 µM) | 62.5 µg/mL (≈ 89.2 µM) | 7.8 µg/mL (≈ 11.1 µM)

Results, then the compound that gave them:

MIC (Candida albicans [1]) | MIC (Cryptococcus neoformans [2]) | MIC (Aspergillus fumigatus) | MIC (Candida albicans [3]) | MIC (Candida albicans [4]) | MIC (Cryptococcus neoformans [5]) | Compound
125 µg/mL (≈ 299 µM) | 62.5 µg/mL (≈ 149 µM) | > 500 µg/mL | 250 µg/mL (≈ 598 µM) | 250 µg/mL (≈ 598 µM) | 125 µg/mL (≈ 299 µM) | O=P(O)(O)OCCCCCCCCCCCCCCCCOP(=O)(O)O
500 µg/mL | 250 µg/mL | – | 500 µg/mL | 500 µg/mL | 500 µg/mL | CCCCCCCCCCCCCCCCCCCCCCOP(=O)(O)OCC[N+](C)(C)C.[Cl-]
250 µg/mL (≈ 446 µM) | 250 µg/mL (≈ 446 µM) | – | 250 µg/mL (≈ 446 µM) | 250 µg/mL (≈ 446 µM) | 250 µg/mL (≈ 446 µM) | C[N+](C)(C)CCOP(=O)([O-])OCCCCCCCCCCCCCCOP(=O)([O-])OCC[N+](C)(C)C
125 µg/mL (≈ 484 µM) | 62.5 µg/mL (≈ 242 µM) | > 500 µg/mL | 250 µg/mL (≈ 967 µM) | 250 µg/mL (≈ 967 µM) | 62.5 µg/mL (≈ 242 µM) | OCCCCCCCCCCCCCCCCO
> 500 µg/mL | 500 µg/mL (≈ 698 µM) | – | – | > 500 µg/mL | 500 µg/mL (≈ 698 µM) | O=P(O)(OCCBr)OCCCCCCCCCCCCCCCCCCCCCCOP(=O)(O)OCCBr
250 µg/mL (≈ 497 µM) | 62.5 µg/mL (≈ 124 µM) | > 500 µg/mL | 250 µg/mL (≈ 497 µM) | 250 µg/mL (≈ 497 µM) | 125 µg/mL (≈ 249 µM) | O=P(O)(O)OCCCCCCCCCCCCCCCCCCCCCCOP(=O)(O)O
250 µg/mL | 62.5 µg/mL | > 500 µg/mL | 250 µg/mL | 125 µg/mL | 62.5 µg/mL | CCCCCCCCCCCCCCCCOP(=O)(O)O [HEXADECYL DIHYDROGEN PHOSPHATE]
> 500 µg/mL | 15.6 µg/mL (≈ 24.2 µM) | – | – | > 500 µg/mL | 15.6 µg/mL (≈ 24.2 µM) | C[N+](C)(C)CCOP(=O)([O-])OCCCCCCCCCCCCCCCCCCCCOP(=O)([O-])OCC[N+](C)(C)C
500 µg/mL (≈ 939 µM) | 250 µg/mL (≈ 469 µM) | – | 500 µg/mL (≈ 939 µM) | 500 µg/mL (≈ 939 µM) | 250 µg/mL (≈ 469 µM) | C[N+](C)(C)CCOP(=O)([O-])OCCCCCCCCCCCCOP(=O)([O-])OCC[N+](C)(C)C
0.5 µg/mL | 0.5 µg/mL | – | 1 µg/mL | 1 µg/mL | 0.5 µg/mL | CCCCCCCCCCCCCCCCOP(=O)(O)OCC[N+](C)(C)C.[Cl-]
> 500 µg/mL | > 500 µg/mL | > 500 µg/mL | > 500 µg/mL | > 500 µg/mL | > 500 µg/mL | OCCCCCCCCCCCCCCCCCCCCCCO
125 µg/mL (≈ 516 µM) | 62.5 µg/mL (≈ 258 µM) | > 500 µg/mL | 250 µg/mL (≈ 1030 µM) | 250 µg/mL (≈ 1030 µM) | 125 µg/mL (≈ 516 µM) | CCCCCCCCCCCCCCCCO [CETYL ALCOHOL]

Source: ChEMBL document CHEMBL1158679, “Synthetic analogues of irlbacholine: a novel antifungal plant metabolite isolated from Irlbachia alata” (1999)
